Experimental findings from ChEMBL document CHEMBL1151431, “Role of lon, an ATP-dependent protease homolog, in resistance of Pseudomonas aeruginosa to ciprofloxacin” (2007) are described below.

≈ marks a conversion by molar mass, not a printed value. Calls of active or inactive are those of the source. The rule behind the calls is not given here.

Assay [1] has as its system Pseudomonas aeruginosa. Briefly: Antibacterial activity against wild type Pseudomonas aeruginosa PAO1 H103 after 24 hrs by broth microdilution technique. It is filed as functional. In a few lines:
(§1)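 Broth microdilution MIC with P. aeruginosa PAO1 H103 (wild type), Tn5-lux insertion mutants or complemented strain. Overnight LB cultures grown at 37°C with agitation, diluted 1:1,000 in LB. Antimicrobials made fresh daily. Growth scored after 24 h at 37°C. Four independent repeats; mode reported.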

In assay [2] the test system is Pseudomonas aeruginosa. Briefly: Antibacterial activity against 31_C9 allele containing Pseudomonas aeruginosa PAO1 H1104 mutant strain with lon::lux mutation after 24 hrs by broth microdilution technique. It is filed as functional. The procedure, abridged: as §1
In assay [3] the test system is Pseudomonas aeruginosa. Briefly: Antibacterial activity against 74_D9 allele containing Pseudomonas aeruginosa PAO1 H1105 mutant strain with lon::lux mutation after 24 hrs by broth microdilution technique. It is filed as functional. The procedure, abridged: as §1
Assay [4] relates to Pseudomonas aeruginosa. Briefly: Antibacterial activity against 24_A2 allele containing Pseudomonas aeruginosa PAO1 H1106 mutant strain with lon::lux mutation after 24 hrs by broth microdilution technique. It is filed as functional. In a few lines: as §1
The subject of assay [5] is Pseudomonas aeruginosa. Briefly: Antibacterial activity against 69_C12 allele containing Pseudomonas aeruginosa PAO1 H1109 mutant strain with recA::lux mutation after 24 hrs by broth microdilution technique. It is filed as functional. The procedure, abridged:
as §1

Assay [6] deals with Pseudomonas aeruginosa. Briefly: Antibacterial activity against 6_G1 allele containing Pseudomonas aeruginosa PAO1 H1121 mutant strain with PA4961::lux mutation after 24 hrs by broth microdilution technique. It is filed as functional. In a few lines: as §1
Assay [7] relates to Pseudomonas aeruginosa. Briefly: Antibacterial activity against 53_F11 allele containing Pseudomonas aeruginosa PAO1 H1124 mutant strain with PA5279::lux mutation after 24 hrs by broth microdilution technique. It is filed as functional. The procedure, abridged:
as §1

Assay [8] concerns Pseudomonas aeruginosa. Briefly: Antibacterial activity against 16_G12 allele containing Pseudomonas aeruginosa PAO1 H1125 mutant strain with recG::lux mutation after 24 hrs by broth microdilution technique. It is filed as functional. In a few lines:
as §1

Assay [9] has as its system Pseudomonas aeruginosa. Briefly: Antibacterial activity against 70_H3 allele containing Pseudomonas aeruginosa PAO1 H1129 mutant strain with rnt::lux mutation after 24 hrs by broth microdilution technique. It is filed as functional. In a few lines:
as §1

Assay [10] concerns Pseudomonas aeruginosa. Briefly: Antibacterial activity against 63_H5 allele containing Pseudomonas aeruginosa PAO1 H1133 mutant strain with nfxB::lux mutation after 24 hrs by broth microdilution technique. It is filed as functional. In a few lines:
as §1

Assay [11] has as its system Pseudomonas aeruginosa. Briefly: Antibacterial activity against 75_F11 allele containing Pseudomonas aeruginosa PAO1 H1136 mutant strain with PA5455::lux mutation after 24 hrs by broth microdilution technique. It is filed as functional. In a few lines:
as §1

Assay [12] concerns Pseudomonas aeruginosa. Briefly: Antibacterial activity against Pseudomonas aeruginosa PAO1 H1105/lon+c mutant strain with lon::lux/lon+ mutation after 24 hrs by broth microdilution technique. It is filed as functional. The procedure, abridged: as §1
Assay [13] deals with Pseudomonas aeruginosa. Briefly: Antibacterial activity against 31_C9 allele containing Pseudomonas aeruginosa PAO1 H1104 mutant strain with lon::lux mutation assessed as fold decrease in MIC after 24 hrs by broth microdilution technique relative to wild type. It is filed as functional. The procedure, abridged: as §1
The subject of assay [14] is Pseudomonas aeruginosa. Briefly: Antibacterial activity against 74_D9 allele containing Pseudomonas aeruginosa PAO1 H1105 mutant strain with lon::lux mutation assessed as fold decrease in MIC after 24 hrs by broth microdilution technique relative to wild type. It is filed as functional. In a few lines: as §1
For assay [15], the system named is Pseudomonas aeruginosa. Briefly: Antibacterial activity against 24_A2 allele containing Pseudomonas aeruginosa PAO1 H1106 mutant strain with lon::lux mutation assessed as fold decrease in MIC after 24 hrs by broth microdilution technique relative to wild type. It is filed as functional. In a few lines: as §1
In assay [16] the test system is Pseudomonas aeruginosa. Briefly: Antibacterial activity against Pseudomonas aeruginosa PAO1 H1105/lon+ mutant strain with lon::lux mutation assessed as fold decrease in MIC after 24 hrs by broth microdilution technique relative to wild type. It is filed as functional. The procedure, abridged:
as §1

Assay [17] relates to Pseudomonas aeruginosa. Briefly: Antimicrobial activity in 0.01 ug/ml pretreated Pseudomonas aeruginosa PAO1 H103 at 2 times MIC after overnight incubation by adaptive resistance assay. It is filed as functional, organism-based. In a few lines:
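Modified time-kill with PAO1 H103 grown to mid-log (OD600 0.5–0.6) in LB at 37°C with or without ciprofloxacin 0.01 or 0.03 µg/ml. Cells were pelleted, washed in prewarmed PBS pH 7.4, resuspended in prewarmed LB with ciprofloxacin 0.2 µg/ml (2× MIC) and shaken at 37°C. Samples taken every 15–20 min for 2 h and plated on LB agar for overnight CFU counts at 37°C. Four independent experiments.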

Assay [18] has as its system Pseudomonas aeruginosa. Briefly: Increase in lon gene expression in Pseudomonas aeruginosa PAO1 H1105 mutant strain with lon::lux mutation assessed as incese in lon::lux fusion at 0.3 times MIC by luminescence assay relative to control. It is filed as functional, organism-based.
The subject of assay [19] is Pseudomonas aeruginosa. Briefly: Drug resistance in Pseudomonas aeruginosa PAO1 H1105 assessed as survivality at 0.0075 ug/ml after overnight incubation by adaptive resistance assay. It is filed as functional, organism-based.
Assay [20] relates to Pseudomonas aeruginosa. Briefly: Effect on morphological change in Pseudomonas aeruginosa PAO1 H1105 assessed as elongation in cell length at 0.03 ug/ml by Grams staining-based light microscopy. It is filed as functional, organism-based.
The subject of assay [21] is Pseudomonas aeruginosa. Briefly: Effect on morphological change in Pseudomonas aeruginosa PAO1 H1105/lon+ assessed as elongation in cell length at 0.03 ug/ml by Grams staining-based light microscopy.
Assay [22] deals with Pseudomonas aeruginosa. Briefly: Effect on morphological change in Pseudomonas aeruginosa PAO1 H1105/lon+ assessed as restoration of cell division at 0.03 ug/ml by Grams staining-based light microscopy.

Take GENTAMICIN: the MIC in the assay on Pseudomonas aeruginosa [1], against Pseudomonas aeruginosa [2], against Pseudomonas aeruginosa [3], in the assay with Pseudomonas aeruginosa [4], in the assay on Pseudomonas aeruginosa [5] and against Pseudomonas aeruginosa [6] was 2 µg/mL each time. Moreover, the MIC against Pseudomonas aeruginosa [7] was 2 µg/mL; against Pseudomonas aeruginosa [8], 2 µM; in the assay with Pseudomonas aeruginosa [9], 2 µg/mL; in the assay on Pseudomonas aeruginosa [10], 2 µg/mL; against Pseudomonas aeruginosa [11] it was 2 µg/mL.
In the case of `CCn1cc(C(=O)O)c(=O)c2cc(F)c(N3CCNCC3)cc21` [NORFLOXACIN], the MIC in the assay with Pseudomonas aeruginosa [1] (PAO1 H103, 24 h) was 0.3 µg/mL (≈ 0.939 µM); in the assay on Pseudomonas aeruginosa [2] (PAO1 H1104, 24 h), 0.15 µg/mL (≈ 0.47 µM); in the assay with Pseudomonas aeruginosa [3] (PAO1 H1105, 24 h), 0.075 µg/mL (≈ 0.235 µM); in the assay on Pseudomonas aeruginosa [4] (PAO1 H1106, 24 h), 0.15 µg/mL (≈ 0.47 µM); with Pseudomonas aeruginosa [5] (PAO1 H1109, 24 h), 0.075 µg/mL (≈ 0.235 µM); with Pseudomonas aeruginosa [6] (PAO1 H1121, 24 h) it was 0.075 µg/mL (≈ 0.235 µM). For the same molecule, the MIC in the assay with Pseudomonas aeruginosa [7] (PAO1 H1124, 24 h) was 0.15 µg/mL (≈ 0.47 µM); in the assay on Pseudomonas aeruginosa [8] (PAO1 H1125, 24 h) it was 0.15 µg/mL; against Pseudomonas aeruginosa [12] it was 0.3 µg/mL (≈ 0.939 µM); against Pseudomonas aeruginosa [9] (PAO1 H1129, 24 h) it was > 0.6 µg/mL; with Pseudomonas aeruginosa [10] (PAO1 H1133, 24 h) it was > 0.6 µg/mL; in the assay on Pseudomonas aeruginosa [11] (PAO1 H1136, 24 h), > 0.6 µg/mL. Also, the fold change (FC) was 2 in the assay on Pseudomonas aeruginosa [13], 4 with Pseudomonas aeruginosa [14], 2 with Pseudomonas aeruginosa [15] and 1 in the assay on Pseudomonas aeruginosa [16].
For the molecule `CCn1cc(C(=O)O)c(=O)c2ccc(C)nc21` [NALIDIXIC ACID], the MIC is 256 µg/mL (≈ 1100 µM) with Pseudomonas aeruginosa [1] (PAO1 H103, 24 h); 128 µg/mL (≈ 551 µM) against Pseudomonas aeruginosa [2] (PAO1 H1104, 24 h); 128 µg/mL (≈ 551 µM) against Pseudomonas aeruginosa [3] (PAO1 H1105, 24 h); 128 µg/mL (≈ 551 µM) against Pseudomonas aeruginosa [4] (PAO1 H1106, 24 h); 256 µg/mL (≈ 1100 µM) in the assay on Pseudomonas aeruginosa [5] (PAO1 H1109, 24 h); 128 µg/mL (≈ 551 µM) against Pseudomonas aeruginosa [6] (PAO1 H1121, 24 h). Also, the MIC in the assay with Pseudomonas aeruginosa [7] (PAO1 H1124, 24 h) is 128 µg/mL (≈ 551 µM); against Pseudomonas aeruginosa [8] (PAO1 H1125, 24 h) it was 128 µg/mL; against Pseudomonas aeruginosa [12], 256 µg/mL (≈ 1100 µM); in the assay with Pseudomonas aeruginosa [9] (PAO1 H1129, 24 h) it was 512 µg/mL (≈ 2200 µM); with Pseudomonas aeruginosa [10] (PAO1 H1133, 24 h), 512 µg/mL (≈ 2200 µM); against Pseudomonas aeruginosa [11] (PAO1 H1136, 24 h), 512 µg/mL (≈ 2200 µM). Besides, the fold change (FC) with Pseudomonas aeruginosa [13] was 2; in the assay with Pseudomonas aeruginosa [14] it was 2; with Pseudomonas aeruginosa [15] it was 2; with Pseudomonas aeruginosa [16], 1.
For the molecule `O=C(O)c1cn(C2CC2)c2cc(N3CCNCC3)c(F)cc2c1=O` [CIPROFLOXACIN], the outcome in the assay with Pseudomonas aeruginosa [17], in the assay on Pseudomonas aeruginosa [19], in the assay with Pseudomonas aeruginosa [20] and with Pseudomonas aeruginosa [21] was inactive. Further, the MIC was determined as 0.1 µg/mL (≈ 0.302 µM) in the assay with Pseudomonas aeruginosa [1] (PAO1 H103, 24 h); 0.025 µg/mL (≈ 0.0754 µM) against Pseudomonas aeruginosa [2] (PAO1 H1104, 24 h); 0.025 µg/mL (≈ 0.0754 µM) against Pseudomonas aeruginosa [3] (PAO1 H1105, 24 h); 0.025 µg/mL (≈ 0.0754 µM) in the assay with Pseudomonas aeruginosa [4] (PAO1 H1106, 24 h); 0.05 µg/mL (≈ 0.151 µM) against Pseudomonas aeruginosa [5] (PAO1 H1109, 24 h); 0.05 µg/mL (≈ 0.151 µM) against Pseudomonas aeruginosa [6] (PAO1 H1121, 24 h). In addition, the MIC was 0.05 µg/mL (≈ 0.151 µM) in the assay with Pseudomonas aeruginosa [7] (PAO1 H1124, 24 h); 0.025 µg/mL in the assay with Pseudomonas aeruginosa [8] (PAO1 H1125, 24 h); 0.1 µg/mL (≈ 0.302 µM) against Pseudomonas aeruginosa [12]; 0.4 µg/mL (≈ 1.21 µM) with Pseudomonas aeruginosa [9] (PAO1 H1129, 24 h); 0.8 µg/mL (≈ 2.41 µM) against Pseudomonas aeruginosa [10] (PAO1 H1133, 24 h); 0.4 µg/mL (≈ 1.21 µM) in the assay with Pseudomonas aeruginosa [11] (PAO1 H1136, 24 h). Also, the outcome with Pseudomonas aeruginosa [18] and with Pseudomonas aeruginosa [22] was Active. Moreover, the “fold change (FC)” value was 4 in the assay with Pseudomonas aeruginosa [13], 4 with Pseudomonas aeruginosa [14], 4 in the assay on Pseudomonas aeruginosa [15] and 1 with Pseudomonas aeruginosa [16].
For `C[C@@H](O)[C@H]1C(=O)N2C(C(=O)O)=C(SCCNC=N)C[C@H]12` [IMIPENEM ANHYDROUS], the MIC came to 1 µg/mL (≈ 3.34 µM) with Pseudomonas aeruginosa [1] (PAO1 H103, 24 h); 1 µg/mL (≈ 3.34 µM) with Pseudomonas aeruginosa [2] (PAO1 H1104, 24 h); 1 µg/mL (≈ 3.34 µM) against Pseudomonas aeruginosa [3] (PAO1 H1105, 24 h); 1 µg/mL (≈ 3.34 µM) in the assay with Pseudomonas aeruginosa [4] (PAO1 H1106, 24 h); 1 µg/mL (≈ 3.34 µM) in the assay on Pseudomonas aeruginosa [5] (PAO1 H1109, 24 h); 1 µg/mL (≈ 3.34 µM) against Pseudomonas aeruginosa [6] (PAO1 H1121, 24 h). Besides, the MIC came to 1 µg/mL (≈ 3.34 µM) against Pseudomonas aeruginosa [7] (PAO1 H1124, 24 h); 1 µg/mL against Pseudomonas aeruginosa [8] (PAO1 H1125, 24 h); 1 µg/mL (≈ 3.34 µM) against Pseudomonas aeruginosa [12]; 1 µg/mL (≈ 3.34 µM) against Pseudomonas aeruginosa [9] (PAO1 H1129, 24 h); 1 µg/mL (≈ 3.34 µM) in the assay with Pseudomonas aeruginosa [10] (PAO1 H1133, 24 h); 1 µg/mL (≈ 3.34 µM) in the assay with Pseudomonas aeruginosa [11] (PAO1 H1136, 24 h).
